These results are taken from publication PMC11651071 (International Journal of Nanomedicine, 2024).

For data set [1], the system named is Hela cells xenograft tumor. The experiment in a line: In vivo anti-tumor effect, subcutaneous xenograft model using Hela cells. More on the design: species or system nude mice. Particulars: for Body weight of nude mice during treatment: CU, CA7, CA7-LP 50 mg/kg, DDP-INJ 3.5 mg/kg, i.p. every 2 days for 14 days; for Tumor cell infiltration in kidneys and livers (H&E): after treatment. Summed up:
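Female BALB/c immunodeficient mice (4 w, 15–16 g) received 3.5×10^7 HeLa cells in 100 µL PBS s.c. near the right scapula. At ~100 mm³, mice were randomised into five groups (n = 5): saline, test articles at 50 mg/kg, or cisplatin injection at 3.5 mg/kg. Dosing was i.p. every 2 days for 14 days. Tumour volume (V = 1/2·ab²) and body weight were tracked; tumours were then weighed and organs formalin-fixed for H&E, with tumour Ki67 immunohistochemistry.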

The test system of data set [2] is Hela cells. The experiment in a line: Cell apoptosis detection. Particulars: 24 h. It counts as cell-based.
Data set [3] has as its system Hela cells. The experiment in a line: Cell cycle assay. The format is cell-based. Particulars: 24 h. In a few lines: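 HeLa cells (DMEM, 10% FBS) were seeded at 5.5×10^5 cells/well in 6-well plates and treated in DMEM for 24 h. Collected cells were fixed by dropwise 70% ethanol and held at −20°C for 24 h. They were washed twice in chilled PBS, stained with PI buffer for 30 min at room temperature in the dark, and analysed by flow cytometry. Mean ± SD, ≥3 independent experiments.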

Data set [4] concerns Hela cells. The experiment in a line: Wound healing assay. The format is cell-based. The note with it: 24 h, serum-free DMEM. In a few lines: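 Scratch assay: a confluent HeLa monolayer (9×10^5 cells/well, 6-well plates) was scraped with a 200 µL pipette tip and washed twice with PBS. Treatments were added in serum-free DMEM and plates kept at 37°C, 5% CO2. Wound closure was imaged by microscope at 0 and 24 h.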

The subject of data set [5] is Hela cells. The experiment in a line: Cell viability assay. The format is cell-based. Particulars: 24 h. Summed up: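 MTT assay: HeLa cells at 4.5×10^3 cells/well were allowed to adhere for 24 h, then exposed to gradient concentrations for 24, 48 or 72 h, with 0.1% DMSO as negative control. MTT was added for 3.5 h at 37°C, and formazan was dissolved in DMSO and read at 490 nm. Inhibition rate = [1 − (ODsample − ODblank)/(ODcontrol − ODblank)] × 100%. Mean ± SD, ≥3 independent experiments.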

Where [6] appears, read: 50 mg/kg intraperitoneally every 2 days for 14 days.

Molecules are shown by their SMILES.

For the compound `N.N.[Cl][Pt][Cl]` [DDP-INJ, Cisplatin], the “Body weight of nude mice during treatment” value in data set [1] was “notable decrease in body weight”. The “Mortality of nude mice” value in data set [1] (DDP-INJ 3.5 mg/kg i.p., as the number of administrations increased) is listed as “some mice dying”. Further, the “Tumor cell infiltration in kidneys and livers (H&E)” value in data set [1] is “absent”. For the same compound, the Total apoptosis rate in data set [2] (2.5 μM) came to 11.57 ± 1.16%; in data set [2] (5 μM) it was 23.73 ± 2.30%; in data set [2] (10 μM), 32.17 ± 3.68%. For the same compound, the “Change of cell cycle distribution” value in data set [3] is “increase in the S phase and a decrease in G2/M phase”.

Compound `COc1cc(/C=C/C(=O)CC(=O)/C=C/c2ccc(O)c(OC)c2)ccc1O` [CU, Curcumin] showed a Tumor inhibition rate in data set [1] (setting [6]) of 28.58 ± 8.04%. For the same compound, the Tumor weight in data set [1] (setting [6]) is 0.49 ± 0.06 g. For the same compound, the “Body weight of nude mice during treatment” value in data set [1] is listed as “remained stable”. In addition, in data set [1], the “Tumor cell infiltration in kidneys and livers (H&E)” value is “present in small amounts”. For the same compound, the Total apoptosis rate in data set [2] (2.5 μM) amounted to 7.29 ± 1.64%; in data set [2] (5 μM) it was 11.64 ± 3.19%; in data set [2] (10 μM), 17.60 ± 3.39%. The results for the “Proportion of the G2/M phase” value in data set [3] (2.5 μM), in data set [3] (5 μM) and in data set [3] (10 μM) were 17.84 ± 1.07%, 20.46 ± 2.44% and 22.78 ± 3.60%, respectively. For the same compound, in data set [4], the Migration rate is given as 42.12 ± 3.06%. The same compound displayed a Maximum inhibition rate in data set [5] of 5.77 ± 2.40%.
